From ChEMBL document CHEMBL1138252, “Synthesis, in vitro inhibitory activity towards COX-2 and haemolytic activity of derivatives of esculentoside A” (Bioorg Med Chem Lett, 2007)

Assays:
[1] = target: T1, Prostaglandin G/H synthase 2 (Homo sapiens) (UniProt P35354); settings: Spodoptera frugiperda; Sf9; at 10 µM;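 further: recombinant human COX2 made in Sf9 insect cells, read-out is reactive oxygen species formed on arachidonic acid stimulation, measured after 30 min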
T1 sequence (whole entry): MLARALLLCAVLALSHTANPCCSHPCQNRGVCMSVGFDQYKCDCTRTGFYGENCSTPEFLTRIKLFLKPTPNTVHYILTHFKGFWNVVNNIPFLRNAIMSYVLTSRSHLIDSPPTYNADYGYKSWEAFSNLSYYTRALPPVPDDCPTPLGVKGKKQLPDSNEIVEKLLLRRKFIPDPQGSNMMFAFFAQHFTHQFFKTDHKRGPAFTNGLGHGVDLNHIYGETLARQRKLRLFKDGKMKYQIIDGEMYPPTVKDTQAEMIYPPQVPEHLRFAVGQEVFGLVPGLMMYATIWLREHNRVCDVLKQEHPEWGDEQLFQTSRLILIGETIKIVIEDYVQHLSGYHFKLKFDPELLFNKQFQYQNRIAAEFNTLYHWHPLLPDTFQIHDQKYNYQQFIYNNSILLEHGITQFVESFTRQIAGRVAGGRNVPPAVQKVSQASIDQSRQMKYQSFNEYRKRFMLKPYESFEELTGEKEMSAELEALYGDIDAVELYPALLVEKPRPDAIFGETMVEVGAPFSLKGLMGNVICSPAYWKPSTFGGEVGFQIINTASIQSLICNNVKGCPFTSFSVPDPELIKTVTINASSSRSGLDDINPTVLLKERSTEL

[2] = Toxicity against new Zealand rabbit blood assessed as hemolysis after 60 mins; format: tissue-based, Oryctolagus cuniculus; settings: read-out: HD50
How it was run: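 Erythrocytes washed three times in PBS (pH 7.4) and diluted to a 10% suspension. Compounds were dissolved in DMSO, then diluted with PBS to 2.5–250 µg/mL. Suspension was added, and samples were stirred and incubated 60 min at 37 °C with periodic stirring. After centrifugation at 3000 rpm for 5 min, supernatant A540 was read. Haemolysis % was calculated relative to distilled water (100%).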

Row | Compound | inhibition [1] [%] | HC50 at 1 h [2] [µM]
1 | COC(=O)[C@@]1(C)CC[C@]2(C(=O)N3CCNCC3)CC[C@]3(C)C(=CC[C@@H]4[C@@]5(C)C[C@H](O)[C@H](O[C@@H]6OC[C@@H](O[C@@H]7O[C@H](CO)[C@@H](O)[C@H](O)[C@H]7O)[C@H](O)[C@H]6O)[C@@](C)(CO)[C@@H]5CC[C@]43C)[C@@H]2C1 | 4.6 | 
2 | COC(=O)[C@@]1(C)CC[C@]2(C(=O)NCc3ccccc3Cl)CC[C@]3(C)C(=CC[C@@H]4[C@@]5(C)C[C@H](O)[C@H](O[C@@H]6OC[C@@H](O[C@@H]7O[C@H](CO)[C@@H](O)[C@H](O)[C@H]7O)[C@H](O)[C@H]6O)[C@@](C)(CO)[C@@H]5CC[C@]43C)[C@@H]2C1 | 82.9 | 42.8
3 | COC(=O)[C@@H](Cc1ccccc1)NC(=O)[C@]12CC[C@](C)(C(=O)OC)C[C@H]1C1=CC[C@@H]3[C@@]4(C)C[C@H](O)[C@H](O[C@@H]5OC[C@@H](O[C@@H]6O[C@H](CO)[C@@H](O)[C@H](O)[C@H]6O)[C@H](O)[C@H]5O)[C@@](C)(CO)[C@@H]4CC[C@@]3(C)[C@]1(C)CC2 |  | 204
4 | COC(=O)[C@@]1(C)CC[C@]2(C(=O)NCc3ccc(F)cc3)CC[C@]3(C)C(=CC[C@@H]4[C@@]5(C)C[C@H](O)[C@H](O[C@@H]6OC[C@@H](O[C@@H]7O[C@H](CO)[C@@H](O)[C@H](O)[C@H]7O)[C@H](O)[C@H]6O)[C@@](C)(CO)[C@@H]5CC[C@]43C)[C@@H]2C1 | 58.1 | 94.5
5 | COC(=O)[C@@]1(C)CC[C@]2(C(=O)O)CC[C@]3(C)C(=CC[C@@H]4[C@@]5(C)C[C@H](O)[C@H](O[C@@H]6OC[C@@H](O[C@@H]7O[C@H](CO)[C@@H](O)[C@H](O)[C@H]7O)[C@H](O)[C@H]6O)[C@@](C)(CO)[C@@H]5CC[C@]43C)[C@@H]2C1 | 21.7 | 186
6 | CCCNC(=O)[C@]12CC[C@](C)(C(=O)OC)C[C@H]1C1=CC[C@@H]3[C@@]4(C)C[C@H](O)[C@H](O[C@@H]5OC[C@@H](O[C@@H]6O[C@H](CO)[C@@H](O)[C@H](O)[C@H]6O)[C@H](O)[C@H]5O)[C@@](C)(CO)[C@@H]4CC[C@@]3(C)[C@]1(C)CC2 |  | 191
7 | CNC(=O)[C@]12CC[C@](C)(C(=O)OC)C[C@H]1C1=CC[C@@H]3[C@@]4(C)C[C@H](O)[C@H](O[C@@H]5OC[C@@H](O[C@@H]6O[C@H](CO)[C@@H](O)[C@H](O)[C@H]6O)[C@H](O)[C@H]5O)[C@@](C)(CO)[C@@H]4CC[C@@]3(C)[C@]1(C)CC2 |  | 276
8 | COC(=O)[C@H](NC(=O)[C@]12CC[C@](C)(C(=O)OC)C[C@H]1C1=CC[C@@H]3[C@@]4(C)C[C@H](O)[C@H](O[C@@H]5OC[C@@H](O[C@@H]6O[C@H](CO)[C@@H](O)[C@H](O)[C@H]6O)[C@H](O)[C@H]5O)[C@@](C)(CO)[C@@H]4CC[C@@]3(C)[C@]1(C)CC2)C(C)C |  | > 266
9 | COC(=O)[C@@]1(C)CC[C@]2(C(=O)NCCO)CC[C@]3(C)C(=CC[C@@H]4[C@@]5(C)C[C@H](O)[C@H](O[C@@H]6OC[C@@H](O[C@@H]7O[C@H](CO)[C@@H](O)[C@H](O)[C@H]7O)[C@H](O)[C@H]6O)[C@@](C)(CO)[C@@H]5CC[C@]43C)[C@@H]2C1 |  | > 287
10 | COC(=O)[C@@]1(C)CC[C@]2(C(=O)NCc3ccc(OC)c(OC)c3)CC[C@]3(C)C(=CC[C@@H]4[C@@]5(C)C[C@H](O)[C@H](O[C@@H]6OC[C@@H](O[C@@H]7O[C@H](CO)[C@@H](O)[C@H](O)[C@H]7O)[C@H](O)[C@H]6O)[C@@](C)(CO)[C@@H]5CC[C@]43C)[C@@H]2C1 | 19.4 | 215
11 | COC(=O)[C@@H](C)NC(=O)[C@]12CC[C@](C)(C(=O)OC)C[C@H]1C1=CC[C@@H]3[C@@]4(C)C[C@H](O)[C@H](O[C@@H]5OC[C@@H](O[C@@H]6O[C@H](CO)[C@@H](O)[C@H](O)[C@H]6O)[C@H](O)[C@H]5O)[C@@](C)(CO)[C@@H]4CC[C@@]3(C)[C@]1(C)CC2 |  | > 274
12 | COC(=O)[C@@H](CCSC)NC(=O)[C@]12CC[C@](C)(C(=O)OC)C[C@H]1C1=CC[C@@H]3[C@@]4(C)C[C@H](O)[C@H](O[C@@H]5OC[C@@H](O[C@@H]6O[C@H](CO)[C@@H](O)[C@H](O)[C@H]6O)[C@H](O)[C@H]5O)[C@@](C)(CO)[C@@H]4CC[C@@]3(C)[C@]1(C)CC2 |  | 203
13 | COC(=O)[C@@]1(C)CC[C@]2(C(=O)On3nnc4ccccc43)CC[C@]3(C)C(=CC[C@@H]4[C@@]5(C)C[C@H](O)[C@H](O[C@@H]6OC[C@@H](O[C@@H]7O[C@H](CO)[C@@H](O)[C@H](O)[C@H]7O)[C@H](O)[C@H]6O)[C@@](C)(CO)[C@@H]5CC[C@]43C)[C@@H]2C1 |  | 55.2
14 | CCCCNC(=O)[C@]12CC[C@](C)(C(=O)OC)C[C@H]1C1=CC[C@@H]3[C@@]4(C)C[C@H](O)[C@H](O[C@@H]5OC[C@@H](O[C@@H]6O[C@H](CO)[C@@H](O)[C@H](O)[C@H]6O)[C@H](O)[C@H]5O)[C@@](C)(CO)[C@@H]4CC[C@@]3(C)[C@]1(C)CC2 |  | 15.8
15 | COC(=O)[C@@]1(C)CC[C@]2(C(=O)NCCCc3ccccc3)CC[C@]3(C)C(=CC[C@@H]4[C@@]5(C)C[C@H](O)[C@H](O[C@@H]6OC[C@@H](O[C@@H]7O[C@H](CO)[C@@H](O)[C@H](O)[C@H]7O)[C@H](O)[C@H]6O)[C@@](C)(CO)[C@@H]5CC[C@]43C)[C@@H]2C1 |  | < 2.6

The next lines start with results.

Row | inhibition [1] [%] | Compound | HC50 at 1 h [2] [µM]
16 | 47.7 | COC(=O)[C@@H](Cc1c[nH]c2ccccc12)NC(=O)[C@]12CC[C@](C)(C(=O)OC)C[C@H]1C1=CC[C@@H]3[C@@]4(C)C[C@H](O)[C@H](O[C@@H]5OC[C@@H](O[C@@H]6O[C@H](CO)[C@@H](O)[C@H](O)[C@H]6O)[C@H](O)[C@H]5O)[C@@](C)(CO)[C@@H]4CC[C@@]3(C)[C@]1(C)CC2 | > 243
17 | 26.9 | COC(=O)[C@@]1(C)CC[C@]2(C(=O)NCc3ccccc3)CC[C@]3(C)C(=CC[C@@H]4[C@@]5(C)C[C@H](O)[C@H](O[C@@H]6OC[C@@H](O[C@@H]7O[C@H](CO)[C@@H](O)[C@H](O)[C@H]7O)[C@H](O)[C@H]6O)[C@@](C)(CO)[C@@H]5CC[C@]43C)[C@@H]2C1 | 136
18 | 75 | COC(=O)[C@@]1(C)CC[C@]2(C(=O)N(C(=O)NC3CCCCC3)C3CCCCC3)CC[C@]3(C)C(=CC[C@@H]4[C@@]5(C)C[C@H](O)[C@H](O[C@@H]6OC[C@@H](O[C@@H]7O[C@H](CO)[C@@H](O)[C@H](O)[C@H]7O)[C@H](O)[C@H]6O)[C@@](C)(CO)[C@@H]5CC[C@]43C)[C@@H]2C1 | < 2.4
19 | 56.8 | COC(=O)[C@@]1(C)CC[C@]2(C(=O)NCc3ccc(OC)cc3)CC[C@]3(C)C(=CC[C@@H]4[C@@]5(C)C[C@H](O)[C@H](O[C@@H]6OC[C@@H](O[C@@H]7O[C@H](CO)[C@@H](O)[C@H](O)[C@H]7O)[C@H](O)[C@H]6O)[C@@](C)(CO)[C@@H]5CC[C@]43C)[C@@H]2C1 | 12.7
20 | 94.7 | COC(=O)[C@@]1(C)CC[C@]2(C(=O)NCCc3ccccc3)CC[C@]3(C)C(=CC[C@@H]4[C@@]5(C)C[C@H](O)[C@H](O[C@@H]6OC[C@@H](O[C@@H]7O[C@H](CO)[C@@H](O)[C@H](O)[C@H]7O)[C@H](O)[C@H]6O)[C@@](C)(CO)[C@@H]5CC[C@]43C)[C@@H]2C1 | 21.3
21 | 126 | COC(=O)[C@@]1(C)CC[C@]2(C(=O)NCc3ccc(Cl)cc3)CC[C@]3(C)C(=CC[C@@H]4[C@@]5(C)C[C@H](O)[C@H](O[C@@H]6OC[C@@H](O[C@@H]7O[C@H](CO)[C@@H](O)[C@H](O)[C@H]7O)[C@H](O)[C@H]6O)[C@@](C)(CO)[C@@H]5CC[C@]43C)[C@@H]2C1 | < 2.6
